Published values pooled from the literature.
Protocols differ between the studies behind these lines.
Target: Bone morphogenetic protein receptor type-2 (BMPR2, Homo sapiens, UniProt Q13873)
Residues used in one study (Q13873 27-1038): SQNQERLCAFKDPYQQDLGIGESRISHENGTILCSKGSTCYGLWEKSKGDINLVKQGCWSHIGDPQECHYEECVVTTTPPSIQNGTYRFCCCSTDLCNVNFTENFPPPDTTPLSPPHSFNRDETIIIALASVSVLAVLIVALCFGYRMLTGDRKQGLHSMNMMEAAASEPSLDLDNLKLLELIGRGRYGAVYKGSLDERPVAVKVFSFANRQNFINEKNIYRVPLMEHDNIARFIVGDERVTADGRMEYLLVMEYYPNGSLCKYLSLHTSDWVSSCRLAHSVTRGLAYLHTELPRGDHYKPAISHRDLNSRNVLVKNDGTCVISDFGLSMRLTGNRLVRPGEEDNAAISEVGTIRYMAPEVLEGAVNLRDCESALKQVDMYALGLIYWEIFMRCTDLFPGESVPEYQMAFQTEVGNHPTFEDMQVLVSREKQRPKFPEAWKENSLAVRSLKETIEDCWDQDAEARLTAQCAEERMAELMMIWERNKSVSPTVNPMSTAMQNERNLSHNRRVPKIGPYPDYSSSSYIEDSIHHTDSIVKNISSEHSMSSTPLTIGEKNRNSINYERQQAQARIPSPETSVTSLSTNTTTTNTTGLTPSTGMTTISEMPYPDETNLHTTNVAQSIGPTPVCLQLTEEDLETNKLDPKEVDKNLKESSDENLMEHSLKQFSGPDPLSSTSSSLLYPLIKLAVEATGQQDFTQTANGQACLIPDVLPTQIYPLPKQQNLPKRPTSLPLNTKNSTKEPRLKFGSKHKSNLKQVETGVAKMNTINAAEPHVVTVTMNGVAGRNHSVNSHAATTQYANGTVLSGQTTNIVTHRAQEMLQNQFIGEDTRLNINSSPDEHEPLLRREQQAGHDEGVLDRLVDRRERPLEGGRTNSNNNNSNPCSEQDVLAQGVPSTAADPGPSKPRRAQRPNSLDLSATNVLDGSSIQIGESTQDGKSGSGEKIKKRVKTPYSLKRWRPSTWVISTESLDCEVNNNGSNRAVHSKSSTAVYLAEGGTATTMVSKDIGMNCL

| SMILES | assay | setting | quantity | value |
| --- | --- | --- | --- | --- |
| CCCCC(=O)Nc1ccc(-c2ccc3ncn(CCC)c(=O)c3c2)cn1 | binding, competition with immobilised ligand | 0.5 µM | remaining binding | 100% |
| C=CC(=O)N1CCC[C@@H](n2nc(-c3ccc(Oc4ccccc4)cc3)c3c(N)ncnc32)C1 | enzyme activity, inhibitor | 1 µM | inhibition | 19% |
| C[C@H]1CC[C@H](n2c3cnccc3c3cnc(Nc4ccc5c(n4)CCN(C(=O)CO)C5)nc32)CC1 | binding | 1 µM | remaining binding | 100% |
| COc1ccc2oc(-c3ccc4nc(N)oc4c3)c/c(=N\c3ccccc3NC(=O)CCN)c2c1 | binding | 1 µM | remaining binding | 104% |
| C1=C/COCc2cc(ccc2OCCN2CCCC2)Nc2nccc(n2)-c2cccc(c2)COC/1 | binding | 0.1 µM | remaining binding | 80% |
| N#Cc1ccc(NC(=O)Nc2ccccc2)cc1 | cell-free assay, competition with immobilised ligand | 25 µM | remaining binding | 95% |
| CC#CC(=O)N1CCC[C@H]1c1nc(-c2ccc(C(=O)Nc3ccccn3)cc2)c2c(N)nccn12 | enzyme activity, inhibitor | 1 µM | inhibition | 0% |
| Cc1ccc(NC(=O)c2ccnc(C(F)(F)F)c2)cc1-c1cc(OCCO)nc(N2CCOCC2)c1 | binding | 1 µM | remaining binding | 100% |
